Here are results for 18 molecules from ChEMBL document CHEMBL3045178, “Metabolites from Aspergillus fumigatus, an endophytic fungus associated with Melia azedarach, and their antifungal, antifeedant, and toxic activities” (J Agric Food Chem, 2012).

In brackets after ≈: the same amount, converted by molar mass. Some results are limits rather than exact numbers.

For one data set, the system named is Alternaria solani. Nature of the data set: Antifungal activity against Alternaria solani at 28 degC after 48 hr microbroth dilution method. Format: functional. The essentials:
(§1)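 Plant-pathogenic fungi isolated from infected plant organs. Fungi grown 18 h in PD medium at 28 ± 0.5 °C and 150 rpm, then diluted to about 1 × 10^6 CFU in PD medium. Compounds at 2 mg/mL DMSO stock, serially diluted in triplicate in PD medium in 96-well plates before the fungal suspension was added. DMSO served as negative control. After 48 h at 28 ± 0.5 °C, MIC taken as the lowest concentration with no visible growth.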

The subject of a further data set is Alternaria alternata. Kind of data set: Antifungal activity against Alternaria alternata at 28 degC after 48 hr microbroth dilution method. Format: functional. The essentials: as §1
The test system of data set [1] is Colletotrichum gloeosporioides. Nature of the data set: Antifungal activity against Colletotrichum gloeosporioides at 28 degC after 48 hr microbroth dilution method. Format: functional. The essentials: as §1
The next data set deals with Fusarium solani. Nature of the data set: Antifungal activity against Fusarium solani at 28 degC after 48 hr microbroth dilution method. Format: functional. The essentials: as §1
Data set [2] deals with Fusarium oxysporum f. sp. niveum. Nature of the data set: Antifungal activity against Fusarium oxysporum f. sp. niveum at 28 degC after 48 hr microbroth dilution method. Format: functional. The essentials:
as §1

Data set [3] deals with Fusarium oxysporum f. sp. vasinfectum. Kind of data set: Antifungal activity against Fusarium oxysporum f. sp. vasinfectum at 28 degC after 48 hr microbroth dilution method. The class given is functional. The essentials:
as §1

The subject of the next data set is Fusarium graminearum. Nature of the data set: Antifungal activity against Fusarium graminearum at 28 degC after 48 hr microbroth dilution method. Format: functional. The essentials: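 Microbroth dilution in PD medium. Fungi were grown 18 h at 28 ± 0.5 °C and 150 rpm, then diluted to about 1 × 10^6 CFU. Compounds (2 mg/mL DMSO stock) were serially diluted in triplicate and fungal suspension added. Incubated 48 h at 28 ± 0.5 °C. MIC was the lowest concentration with no visible growth. Controls: DMSO, carbendazim, hymexazol.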

A short description of data set [4]: Toxicity in Artemia salina (brine shrimp) […]. Format: organism-based. The settings on record: in vivo.
The test system of the next data set is Botrytis cinerea. Nature of the data set: Antifungal activity against Botryotinia fuckeliana at 28 degC after 48 hr microbroth dilution method. Format: functional. The essentials: as §1
Another data set relates to Mythimna separata. Nature of the data set: Antifeedant activity against Mythimna separata (Oriental armyworm) larvae assessed as antifeedant index by area of the leaf consumed. Further details: concentration or dose not given beside the values. Format: functional. The essentials: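 Positive control prepared at 10 mg/mL in acetone; leaves treated with acetone alone served as control. Ten treated leaves and 10 larvae per Petri dish lined with moistened filter paper. Held at 25 ± 2 °C, 12L:12D, 65−80% rh. Leaf area consumed recorded after 48 h. AFI = (C − T)/C × 100%, from control and treated areas consumed. Three repetitions.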

As for `C[C@H]1NC(=O)[C@@H](Cc2c[nH]c3ccccc23)n2c1nc1ccccc1c2=O` [FUMIQUINAZOLINE G], the MIC is 25 µg/mL (≈ 69.8 µM) in the data set with Alternaria solani; 12.5 µg/mL (≈ 34.9 µM) in the data set with Alternaria alternata; 12.5 µg/mL (≈ 34.9 µM) in data set [1]; 50 µg/mL (≈ 140 µM) with Fusarium solani; 50 µg/mL (≈ 140 µM) in data set [2]; 50 µg/mL (≈ 140 µM) in [3]. Further, the MIC against Fusarium graminearum and against Botrytis cinerea was 12.5 µg/mL (≈ 34.9 µM) each time. The same molecule yielded an LC50 in data set [4] of 78.8 µg/mL (≈ 220 µM).
For `COc1ccc2c3c([nH]c2c1)[C@H](C=C(C)C)N1C(=O)[C@@H]2CCCN2C(=O)[C@@H]1C3` [FUMITREMORGIN], the MIC in the data set with Alternaria solani was 25 µg/mL (≈ 65.9 µM); in the data set with Alternaria alternata, 12.5 µg/mL (≈ 32.9 µM); in data set [1], 12.5 µg/mL (≈ 32.9 µM); against Fusarium solani it was 50 µg/mL (≈ 132 µM); in data set [2] it was 25 µg/mL (≈ 65.9 µM); in [3] it was 50 µg/mL (≈ 132 µM). In addition, the MIC in the data set on Fusarium graminearum and in the data set on Botrytis cinerea was 12.5 µg/mL (≈ 32.9 µM) each time. Also, the LC50 in data set [4] worked out at 40.5 µg/mL (≈ 107 µM). In addition, the AFI in the data set with Mythimna separata was 15%.
Regarding `O=C1[C@@H]2C[C@@H](O)CN2C(=O)[C@@H]2CCCN12`, in data set [4], the LC50 is over 100 µg/mL.
For the molecule `O=C1C[C@@H](O)[C@H](O)c2cccc(O)c21` (relative stereo), in data set [4], the LC50 is over 100 µg/mL.
On the same count and under the same terms, to `O=C1C[C@@H](O)[C@@H](O)c2cccc(O)c21` (relative stereo) belongs over 100 µg/mL; to `O=C1N[C@@H](CO)C(=O)N2CCC[C@@H]12`, over 100 µg/mL.
On to `C[C@@H]1C(=O)N2c3ccccc3[C@@]3(O)C[C@H](n4cnc5ccccc5c4=O)C(=O)N1[C@H]23` [TRYPTOQUIVALINE O], for which the MIC is 12.5 µg/mL (≈ 31.1 µM) in the data set with Alternaria solani; 25 µg/mL (≈ 62.1 µM) with Alternaria alternata; 100 µg/mL (≈ 249 µM) in data set [1]; over 100 µg/mL in the data set on Fusarium solani; over 100 µg/mL in data set [2]; over 100 µg/mL in data set [3]. Moreover, the MIC against Fusarium graminearum stood at 50 µg/mL (≈ 124 µM); against Botrytis cinerea, 25 µg/mL (≈ 62.1 µM). The molecule also returned an LC50 in data set [4] of 72.8 µg/mL (≈ 181 µM).
`C[C@@H]1NC(=O)[C@@H]2C[C@@H](O)CN2C1=O`: in [4], the LC50 came out at 66.1 µg/mL (≈ 359 µM).
`CC/C=C\[C@H](O)[C@H](O)C1=C(C)C(=O)[C@]2(O1)C(=O)N[C@@](OC)(C(=O)c1ccccc1)[C@@H]2O` [PSEUROTIN A] gave an LC50 in [4] of over 100 µg/mL.
`COc1ccc2c3c([nH]c2c1)[C@H](CC(C)(C)O)N1C(=O)[C@@H]2CCCN2C(=O)[C@@]1(O)[C@H]3OC`: the MIC is 6.25 µg/mL (≈ 14.1 µM) in the data set with Alternaria solani; 6.25 µg/mL (≈ 14.1 µM) with Alternaria alternata; 6.25 µg/mL (≈ 14.1 µM) in [1]; 25 µg/mL (≈ 56.4 µM) with Fusarium solani; 12.5 µg/mL (≈ 28.2 µM) in data set [2]; 25 µg/mL (≈ 56.4 µM) in data set [3]. Besides, the MIC in the data set on Fusarium graminearum and against Botrytis cinerea was 6.25 µg/mL (≈ 14.1 µM) throughout. In [4], this molecule came in with an LC50 of 60.7 µg/mL (≈ 137 µM).
Take `C[C@@H]1NC(=O)[C@@H]2CCCN2C1=O`: the LC50 in data set [4] is over 100 µg/mL.
Still for that read-out and setting: in the case of `C[C@@H]1NC(=O)CNC1=O` it was over 100 µg/mL.
On to `Cc1cc(O)no1` [HYMEXAZOL], for which the MIC worked out at 12.5 µg/mL (≈ 126 µM) against Alternaria solani; 12.5 µg/mL (≈ 126 µM) in the data set with Alternaria alternata; 12.5 µg/mL (≈ 126 µM) in data set [1]; 50 µg/mL (≈ 505 µM) in the data set on Fusarium solani; 12.5 µg/mL (≈ 126 µM) in data set [2]; 25 µg/mL (≈ 252 µM) in data set [3]. For the same molecule, the MIC against Fusarium graminearum and in the data set with Botrytis cinerea was 12.5 µg/mL (≈ 126 µM) in each case.
As to `COc1ccc2c3c([nH]c2c1)[C@H](CC(C)(C)O)N1C(=O)[C@@H]2CCCN2C(=O)[C@@]1(O)[C@H]3O`, the MIC came to 25 µg/mL (≈ 58.2 µM) in the data set on Alternaria solani; 25 µg/mL (≈ 58.2 µM) against Alternaria alternata; 25 µg/mL (≈ 58.2 µM) in [1]; 50 µg/mL (≈ 116 µM) with Fusarium solani; 25 µg/mL (≈ 58.2 µM) in [2]; 50 µg/mL (≈ 116 µM) in data set [3]. Moreover, the MIC in the data set on Fusarium graminearum and in the data set on Botrytis cinerea was 25 µg/mL (≈ 58.2 µM) in each case. This molecule also showed an LC50 in [4] of 73.2 µg/mL (≈ 170 µM).
With `O=C1CNC(=O)[C@H](Cc2ccccc2)N1`, the LC50 in [4] is over 100 µg/mL.
`O=C1N[C@@H](Cc2c[nH]c3ccccc23)C(=O)N2CCC[C@@H]12` [BREVIANAMIDE F]: the LC50 in [4] amounted to 83.7 µg/mL (≈ 295 µM).
`COc1ccc2c(c1)N[C@@]1(C2=O)[C@H](C=C(C)C)N2C(=O)[C@@H]3CCCN3C(=O)[C@]2(O)[C@H]1O` showed an LC50 in [4] of over 100 µg/mL. In addition, the AFI with Mythimna separata was determined as 5%.
In turn, `C[C@@H]1CN(C)[C@@H]2Cc3c[nH]c4cccc(c34)[C@H]2[C@H]1O` [FUMIGACLAVINE B] yielded a 50% lethal concentration (LC50) in [4] of over 100 µg/mL.
